Laboratory results published in ChEMBL document CHEMBL2062477, “Dual-Specificity Phosphatase CDC25A/B Inhibitor Identified from a Focused Library with Nonelectrophilic Core Structure” (ACS Med Chem Lett, 2012).
Active and inactive are the calls of the source. The calls are words filed in the database; no cut-off is given here.

Tests used:
[1] = tested on: tsFT210; test: Inhibition of CDC25 in mouse tsFT210 cells assessed as hyperphosphorylation of CDK1 protein at 50 uM by Western blot analysis; type: cell-based
How it was run: (§1)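 G2-arrested tsFT210 cells (39 °C, 17 h) released at 32 °C for 4 h with compound or vehicle; CDK1 phosphorylation status and total CDK1 assessed by Western blotting.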

[2] = Cell cycle arrest in mouse tsFT210 cells assessed as accumulation at G2/M phase at 5 to 50 uM by propidium iodide staining-based flow cytometric analysis; type: functional
How it was run: (§2)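 tsFT210 cells synchronized at G2 by 17 h at 39 °C, then released for 4 h at 32 °C with compound (5–50 μM) or DMSO vehicle; 100 nM nocodazole reference. Cell-cycle phase distribution, including sub-G1, determined by flow cytometry.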

[3] = target: T1, Dual specificity protein phosphatase 1 (Homo sapiens, UniProt P28562); test: Inhibition of MKP1
T1 sequence (P28562 whole entry): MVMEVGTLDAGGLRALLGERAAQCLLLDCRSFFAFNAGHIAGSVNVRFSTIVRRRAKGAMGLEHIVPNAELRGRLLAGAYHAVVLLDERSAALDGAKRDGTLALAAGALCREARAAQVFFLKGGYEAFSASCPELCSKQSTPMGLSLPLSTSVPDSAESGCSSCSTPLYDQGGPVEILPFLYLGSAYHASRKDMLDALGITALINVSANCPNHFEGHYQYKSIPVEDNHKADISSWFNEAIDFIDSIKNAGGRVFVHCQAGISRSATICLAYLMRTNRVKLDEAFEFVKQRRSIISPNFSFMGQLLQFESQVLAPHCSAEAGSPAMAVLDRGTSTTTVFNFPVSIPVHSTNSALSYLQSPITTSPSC

[4] = target: T2, M-phase inducer phosphatase 2 (Homo sapiens, UniProt P30305); test: Inhibition of CDC25B
T2 sequence (P30305 whole entry): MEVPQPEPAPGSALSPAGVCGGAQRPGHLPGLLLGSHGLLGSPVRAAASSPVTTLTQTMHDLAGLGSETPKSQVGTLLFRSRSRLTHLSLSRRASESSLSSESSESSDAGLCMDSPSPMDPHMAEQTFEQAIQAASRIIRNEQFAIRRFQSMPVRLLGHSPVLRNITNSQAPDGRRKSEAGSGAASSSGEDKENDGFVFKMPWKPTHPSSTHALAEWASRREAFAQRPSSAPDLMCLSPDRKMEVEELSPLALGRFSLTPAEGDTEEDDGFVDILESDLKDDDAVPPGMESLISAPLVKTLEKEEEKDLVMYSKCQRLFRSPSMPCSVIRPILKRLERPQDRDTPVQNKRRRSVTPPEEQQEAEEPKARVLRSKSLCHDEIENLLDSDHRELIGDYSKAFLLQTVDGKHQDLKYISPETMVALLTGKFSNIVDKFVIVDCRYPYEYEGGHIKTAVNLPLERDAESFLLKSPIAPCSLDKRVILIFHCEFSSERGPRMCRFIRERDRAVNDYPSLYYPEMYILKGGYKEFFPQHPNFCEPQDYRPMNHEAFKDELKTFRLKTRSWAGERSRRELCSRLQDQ

[5] = target: T3, M-phase inducer phosphatase 1 (Homo sapiens, UniProt P30304); test: Inhibition of CDC25A
T3 sequence (P30304 whole entry): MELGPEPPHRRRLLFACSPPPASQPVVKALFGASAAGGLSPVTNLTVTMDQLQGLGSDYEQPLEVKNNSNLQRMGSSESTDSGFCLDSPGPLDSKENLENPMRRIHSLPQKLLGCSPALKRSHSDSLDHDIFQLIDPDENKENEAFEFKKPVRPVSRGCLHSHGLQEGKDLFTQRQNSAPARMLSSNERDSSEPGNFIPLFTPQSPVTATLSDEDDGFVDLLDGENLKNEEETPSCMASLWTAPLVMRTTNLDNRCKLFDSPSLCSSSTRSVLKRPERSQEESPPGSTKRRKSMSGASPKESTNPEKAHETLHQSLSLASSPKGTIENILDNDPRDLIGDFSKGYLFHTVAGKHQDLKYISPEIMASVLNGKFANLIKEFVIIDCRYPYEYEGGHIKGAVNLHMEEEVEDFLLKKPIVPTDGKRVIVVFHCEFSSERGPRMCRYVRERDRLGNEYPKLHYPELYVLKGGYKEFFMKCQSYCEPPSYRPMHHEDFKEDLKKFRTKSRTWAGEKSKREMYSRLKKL

[6] = target: T4, M-phase inducer phosphatase 3 (Homo sapiens, UniProt P30307); test: Inhibition of CDC25C
T4 sequence (P30307 whole entry): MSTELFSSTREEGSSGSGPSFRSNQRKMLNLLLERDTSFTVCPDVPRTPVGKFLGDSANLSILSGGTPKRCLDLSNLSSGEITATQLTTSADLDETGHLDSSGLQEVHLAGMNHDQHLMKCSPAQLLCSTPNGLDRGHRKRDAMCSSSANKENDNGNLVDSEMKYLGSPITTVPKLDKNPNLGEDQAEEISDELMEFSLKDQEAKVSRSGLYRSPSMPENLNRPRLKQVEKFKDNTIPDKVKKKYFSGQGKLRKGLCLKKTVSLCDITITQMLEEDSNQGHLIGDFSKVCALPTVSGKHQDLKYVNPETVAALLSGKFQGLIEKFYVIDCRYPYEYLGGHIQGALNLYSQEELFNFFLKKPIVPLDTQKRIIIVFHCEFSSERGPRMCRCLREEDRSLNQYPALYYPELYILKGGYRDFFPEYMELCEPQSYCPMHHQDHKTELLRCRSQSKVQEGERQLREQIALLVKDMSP

[7] = tested on: tsFT210; test: Induction of ROS generation in mouse tsFT210 cells at 50 uM at 32 degC for 30 min measured by flow cytometric analysis pretreated with H2DCFDA at 39 degC
[8] = target: T5, Dual specificity protein phosphatase 6 (Homo sapiens, UniProt Q16828); test: Inhibition of MKP3
T5 sequence (Q16828 whole entry): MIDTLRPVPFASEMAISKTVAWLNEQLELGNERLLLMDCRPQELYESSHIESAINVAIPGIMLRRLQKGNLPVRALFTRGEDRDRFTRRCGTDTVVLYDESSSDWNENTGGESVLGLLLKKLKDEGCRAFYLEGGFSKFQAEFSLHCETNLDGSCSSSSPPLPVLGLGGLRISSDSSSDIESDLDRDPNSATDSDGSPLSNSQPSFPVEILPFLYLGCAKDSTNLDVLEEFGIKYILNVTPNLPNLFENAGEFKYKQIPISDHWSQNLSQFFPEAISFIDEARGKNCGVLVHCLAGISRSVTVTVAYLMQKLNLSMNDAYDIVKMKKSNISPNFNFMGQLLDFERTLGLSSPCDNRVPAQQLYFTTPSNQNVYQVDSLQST

[9] = target: Dual specificity protein phosphatase 3 (Homo sapiens, UniProt P51452); test: Inhibition of VHR
Sequence of Dual specificity protein phosphatase 3 (P51452 whole entry): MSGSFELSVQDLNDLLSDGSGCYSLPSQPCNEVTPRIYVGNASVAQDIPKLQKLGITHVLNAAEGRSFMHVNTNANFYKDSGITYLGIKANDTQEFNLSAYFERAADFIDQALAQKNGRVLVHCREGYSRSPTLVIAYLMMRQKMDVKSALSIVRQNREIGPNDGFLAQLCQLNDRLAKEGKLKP

[10] = target: T6, Tyrosine-protein phosphatase non-receptor type 1 (Homo sapiens, UniProt P18031); test: Inhibition of PTP1B
T6 sequence (P18031 whole entry): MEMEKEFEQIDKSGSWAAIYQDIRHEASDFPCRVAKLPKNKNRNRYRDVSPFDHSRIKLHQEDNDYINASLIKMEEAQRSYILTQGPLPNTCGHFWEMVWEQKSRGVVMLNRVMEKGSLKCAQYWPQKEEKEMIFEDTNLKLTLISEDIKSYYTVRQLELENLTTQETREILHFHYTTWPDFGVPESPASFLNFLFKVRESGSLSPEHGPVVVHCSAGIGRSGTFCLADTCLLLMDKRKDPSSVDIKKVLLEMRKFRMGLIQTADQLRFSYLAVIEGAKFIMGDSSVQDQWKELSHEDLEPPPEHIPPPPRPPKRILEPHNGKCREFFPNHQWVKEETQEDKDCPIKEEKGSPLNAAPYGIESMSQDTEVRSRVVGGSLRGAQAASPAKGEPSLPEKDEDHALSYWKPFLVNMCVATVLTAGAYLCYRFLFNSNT

[11] = tested on: tsFT210; test: Induction of apoptosis in mouse tsFT210 cells assessed as increase in subG1 population at 50 uM after 17 hrs by propidium iodide staining-based flow cytometric analysis; type: functional, cell-based; settings: in the assay text read “after 4 hrs” for “after 17 hrs”; how it was run: as §2
[12] = tested on: tsFT210; test: Inhibition of CDC25 in mouse tsFT210 cells assessed as hyperphosphorylation of CDK1 protein by Western blot analysis; type: cell-based; how it was run: as §1
[13] = target: T3, M-phase inducer phosphatase 1; test: Inhibition of CDC25A in presence of 2 mM DTT
How it was run: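 In vitro inhibition of purified CDC25A or CDC25B with DTT concentration in the assay buffer varied.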

[14] = tested on: HL-60; test: cells; settings: Homo sapiens, HL-60, 48 h
[15] = Cell cycle arrest in mouse tsFT210 cells assessed as accumulation at G2/M phase by propidium iodide staining-based flow cytometric analysis; type: functional; how it was run: as §2

| Compound | inhibition [1] | Activity [2] | IC50 [3] | IC50 [4] | IC50 [5] | IC50 [6] | Activity [7] | IC50 [8] | IC50 [9] | IC50 [10] | Activity [11] | inhibition [12] | IC50 [13] | IC50 [14] | Activity [15] |
| --- | --- | --- | --- | --- | --- | --- | --- | --- | --- | --- | --- | --- | --- | --- | --- |
| CCCCCCCCCCCCCCCC(NCc1cccc(C)c1)=C1C(=O)OC(CO)C1=O (mixture of isomers) | inactive | inactive | > 100 µM | > 100 µM | > 100 µM | > 100 µM | inactive | > 100 µM | 1.63 µM | > 100 µM | inactive |  |  |  |  |
| CCCCCCCCCCCCCCCC(NCc1ccccc1O)=C1C(=O)OC(CO)C1=O (mixture of isomers) |  |  | > 100 µM |  | 13.5 µM | > 100 µM | inactive | > 100 µM | 24.9 µM | > 100 µM | inactive | Dose-dependent effect | 13.5 µM | 2.44 µM | Dose-dependent effect |
| CCCCCCCCCCCCCCC/C(NCc1ccccc1)=C1/C(=O)OC(CO)C1=O (stereo not given) |  |  | > 100 µM | 8.42 µM | 16.6 µM | > 100 µM | inactive | > 100 µM | 11.4 µM | > 100 µM | inactive | Dose-dependent effect | 16.6 µM |  | Dose-dependent effect |
